High-throughput results deposited in PubChem BioAssay by several laboratories.
Only some compounds are listed: those with a hit (about 4% of all), similar ones and a draw of the others.
OX1R antag-1 – antagonists of human orexin 1 receptor (OX1R) | OX1R-expressing cells, FRET antagonist read-out | actives 1.8% (n = 330,000) | O43613 | inhibition, % at 6.6 µM; in the data active = inhibition mostly above about 38%, no sharp cut-off; inactive = mostly below about 40%;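 also: 0% = agonist challenge alone and 100% = reference antagonist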
TAAR1 ag – agonists of human TAAR1 | Q96RJ0 | CHO RD-HGA16 TAAR1, Fluo-8 calcium fluorescence; vehicle wells 0%, saturating PEA agonist 100% | activation, % at 3 µM | actives 0.99% (n = 360,000) | AID 624467;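 active = activation above the mean activation of all test compounds in the run plus 3 SD, cut at about 38% in these data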
Target sequence (Q96RJ0 whole entry, looked up): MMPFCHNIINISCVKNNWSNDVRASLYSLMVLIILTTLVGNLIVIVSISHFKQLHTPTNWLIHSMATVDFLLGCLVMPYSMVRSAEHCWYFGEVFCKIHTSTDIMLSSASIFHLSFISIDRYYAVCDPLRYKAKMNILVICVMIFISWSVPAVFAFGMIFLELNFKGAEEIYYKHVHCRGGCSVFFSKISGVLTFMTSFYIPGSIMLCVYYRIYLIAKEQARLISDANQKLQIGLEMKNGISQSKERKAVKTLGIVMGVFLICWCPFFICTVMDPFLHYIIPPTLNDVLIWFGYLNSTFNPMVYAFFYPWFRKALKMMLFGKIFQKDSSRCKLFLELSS
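Test system: RD-HGA16 (CHO) cells co-expressing Gα16 and hTAAR1; dosing: one-point dosing at 3 µM (nominal); timing: 17-24 h seeding, 75 min 37 °C dye, 30 min RT; signal: kinetic Fluo-8 calcium fluorescence; read-out basis: % activation relative to PEA EC100 response; controls: DMSO and PEA EC100; replicates: n 1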
TAAR1 antagonist – human TAAR1 antagonism. inhibition, % at 3 µM. actives 1.5% (n = 360,000). Q96RJ0. CHO RD-HGA16 TAAR1, Fluo-8 calcium fluorescence, antagonist;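 active = inhibition above a per-plate cutoff, the mean inhibition of test compounds on that plate plus 3 SD, cut at about 49% in these data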;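 also: 0% = DMSO plus EC80 beta-PEA response and 100% = DMSO alone without agonist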
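System: CHO RD-HGA16 cells bearing hTAAR1. Reagent: EC80 β-phenethylamine stimulus. Schedule: seeding 17-24 h prior, 75-min 37 °C, 30-min RT dye loading. Signal: Fluo-8 intracellular calcium dye fluorescence, real-time kinetic reads. Read-out: % inhibition from peak post-agonist over basal fluorescence ratio. Benchmarks: vehicle wells and EC80 agonist wells. Replicates: n of 1.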
CHO parental Ca – counter-screen: ATP calcium response change in parental CHO cells. actives 0.63% (n = 330,000). parental CHO-K1, ATP-induced calcium, Fluo-8 fluorescence. inhibition, % at 5.6 µM;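 active = inhibition above that plate's mean sample inhibition plus 3 SD, cut at about 26% in these data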;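 also: 0% = ATP-challenged DMSO wells and 100% = DMSO wells without ATP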
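Test system: untransfected parental CHO cell line. Compound: one dose, 5.6 µM nominal. Detection: intracellular calcium via Fluo-8 no-wash fluorescent dye. Measure: % inhibition. Benchmarks: ATP-challenged DMSO wells low, unchallenged DMSO wells high.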
OX1R antag-2 – blocks the human orexin 1 receptor; O43613; CHO/OX1R cells, Fluo-8 calcium fluorescence, orexin A; inhibition, % at 5 µM; actives 0.43% (n = 330,000);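 active = inhibition above its plate's threshold, mean inhibition of all tested compounds on the plate plus 3 SD, cut at about 37% in these data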;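 also: 0% = orexin A challenge wells and 100% = SB-334867-A antagonist wells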
NTR1 agonist – agonists of human neurotensin receptor NTR1; NTR1-U2OS beta-arrestin-GFP spot imaging, agonist mode; AID 493036; actives 0.17% (n = 330,000); activation, % at 20 µM;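 active = activation at or above 40% of the spot to cytoplasm intensity ratio, with at least 20 cells analyzed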;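 also: 0% = DMSO without peptide and 100% = 100 nM NTR1 peptide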
Target sequence (P30989 whole entry, looked up): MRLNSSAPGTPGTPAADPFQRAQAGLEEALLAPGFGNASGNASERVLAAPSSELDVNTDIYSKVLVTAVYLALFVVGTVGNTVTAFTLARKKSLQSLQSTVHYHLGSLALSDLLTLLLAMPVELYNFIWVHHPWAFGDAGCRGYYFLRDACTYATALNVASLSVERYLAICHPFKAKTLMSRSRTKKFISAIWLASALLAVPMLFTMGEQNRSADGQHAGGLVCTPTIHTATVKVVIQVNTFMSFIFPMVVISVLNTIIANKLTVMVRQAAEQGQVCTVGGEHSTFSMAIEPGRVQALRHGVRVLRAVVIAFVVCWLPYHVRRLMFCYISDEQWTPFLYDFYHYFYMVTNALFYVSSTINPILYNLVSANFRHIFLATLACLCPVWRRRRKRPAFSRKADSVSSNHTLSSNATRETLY
nonsel antag count – nonselective antagonist in TAAR1 antagonist counter-screen | shares compounds with TAAR1 antagonist | counterscreen cell line, calcium fluorescence, antagonist mode | inhibition, % at 3 µM | actives 77% (n = 2,400); in the data active = inhibition above about 22%;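 also: CHO-Ga16 host cells stimulated with ATP at an EC80 level; 0% = agonist EC80 plus vehicle and 100% = vehicle without agonist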
TAAR1 antag conf – human TAAR1 antagonism, confirmed | shares compounds with TAAR1 antagonist | TAAR1-expressing cells, fluorescence antagonist read-out | inhibition, % at 3 µM | actives 40% (n = 2,400) | AID 651785; in the data active = inhibition above about 49%;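 also: CHO-Ga16 host cells challenged with agonist PEA near its EC80; 0% = agonist at EC80 plus vehicle and 100% = vehicle with no agonist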
Ga16 ag counter – nonselective Ga16 agonist in TAAR1 antagonist counter-screen. actives 18% (n = 2,400). activation, % at 3 µM. shares compounds with TAAR1 antagonist. Ga16-expressing cells, calcium fluorescence, agonist counterscreen; in the data active = activation above about 12%;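 also: 0% = vehicle wells and 100% = saturating stimulus response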
TAAR1 ag counter – TAAR1 agonism, antagonist counter-screen; shares compounds with TAAR1 antagonist; activation, % at 3 µM; actives 2% (n = 2,400); AID 651955; hTAAR1 cell line, fluorescence activation, agonist mode; in the data active = activation above about 37%;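 also: CHO cells stably expressing TAAR1 with calcium dye readout; 0% = DMSO vehicle and 100% = full agonist response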
An asterisk follows results filed as active; / = not tested or not shown.

SMILES	OX1R antag-1	TAAR1 ag	TAAR1 antagonist	CHO parental Ca	OX1R antag-2	NTR1 agonist	nonsel antag count	TAAR1 antag conf	Ga16 ag counter	TAAR1 ag counter
Cc1ccc(Cc2nnc(SCC(=O)Nc3ccccc3Cl)[nH]c2=O)cc1	25.0	1.0	-9.7	0.9	-4.5	1.2	/	/	/	/
CNC(=O)c1ccsc1NC(=O)c1sc2ccccc2c1Cl	56.4*	10.0	71.3*	7.1	-20.1	14.0	35.4*	50.2*	8.8	4.0
O=C(Nc1ccc(F)cc1)c1cccc(N2C(=O)C3C4C=CC(C5CC45)C3C2=O)c1 (stereo unspecified)	14.8	8.7	39.6	-7.6	-19.6	-0.1	/	/	/	/
Cc1cccc(NC(=O)CNC(=O)Cn2cc(C(F)(F)F)cc(Cl)c2=O)c1C	/	1.8	-28.6	/	/	0.1	/	/	/	/
Cc1ccc(-c2[nH]ncc2/C=N/n2c(COc3ccccc3)nc3ccccc3c2=O)cc1	26.7	10.2	65.8*	-13.9	-4.1	12.3	33.1*	52.7*	6.8	6.7
COc1cccc(/C=C2\Sc3ccc(C(=O)NCc4cccnc4)cc3N(C)C2=O)c1	6.5	1.7	21.0	-21.3	-24.8	-0.3	/	/	/	/
O=S(=O)(c1ccccc1)N1N=C(c2ccc(Cl)cc2)CC1c1ccco1 (stereo unspecified)	/	-1.5	-9.6	/	/	0.8	/	/	/	/
Cc1cc(OCC(=O)OCC(=O)Nc2cc(S(=O)(=O)N3CCOCC3)ccc2Cl)ccc1Cl	2.7	17.1	63.7*	-0.8	11.3	1.6	35.8*	42.8	13.7*	11.9
COc1ccc(-n2nc(C(=O)NCC(=O)Nc3cc(OC)c(OC)c(OC)c3)c3ccccc3c2=O)cc1Cl	58.1	15.1	63.7*	-13.0	2.0	-0.3	28.4*	47.4	7.8	5.8
C=CCn1c(-c2csc(-c3ccc(Cl)cc3)n2)n[nH]c1=S	16.7	-0.4	-32.3	-3.8	-9.0	0.5	/	/	/	/
CC1(c2nnc(-c3ccncc3)o2)CC(c2c(Cl)cccc2Cl)=NO1 (stereo unspecified)	8.5	13.2	32.4	-5.2	-23.4	-2.5	/	/	/	/
Cc1c(C(=O)N2CCN(c3ccc(F)cc3)CC2)sc2ncnc(N3CCN(c4ccccn4)CC3)c12	26.4	9.6	70.0*	-2.1	-8.2	6.4	29.3*	47.2	9.3	7.7
COc1ccccc1N1CCN(C(=O)c2sc3nc(C)nc(N4CCN(c5ccccn5)CC4)c3c2C)CC1	35.3	7.0	54.8*	-13.6	-35.2	4.6	16.7	33.8	4.3	5.3
COc1ccc(CNC(=O)Cc2csc(NC(=O)Nc3ccccc3OC)n2)cc1	7.5	15.4	56.3*	-15.1	1.3	4.9	21.2	36.3	6.4	3.1
C=Cc1ccc(N=Cc2c(O)ccc3ccccc23)cc1	4.2	3.9	-12.2	-16.4	-36.6	0.0	/	/	/	/
COC(=O)C1=C(C)N(Cc2ccc(F)cc2)C(=S)NC1c1cccc(Br)c1 (stereo unspecified)	/	-1.0	54.2*	/	/	/	19.0	26.9	2.6	4.4
COc1ccc(-c2c(C#N)c(N)nc3c2CCc2ccccc2-3)cc1OC	3.3	22.6	60.1*	-10.3	-5.8	7.1	31.3*	51.7*	9.2	24.2
C=CC[C@H](CC(=O)N(CCO)Cc1ccccc1)C(=O)N[C@@H](COC(=O)[C@@H](CC=C)CC(=O)OC(C)(C)C)Cc1c[nH]c2ccccc12	0.7	22.3	68.3*	-6.3	15.1	18.7	32.4*	48.2	7.2	3.0
O=C(NCc1ccccc1)C(c1ccco1)N1CCN(CCN2CCOCC2)CC1 (stereo unspecified)	/	0.8	-12.8	/	/	/	/	/	/	/
COc1cccc(C(=O)Nc2c(C(N)=O)oc3ccccc23)c1	76.8*	12.2	56.0*	-15.2	6.0	3.1	24.2*	40.7	7.2	9.2
Nc1nc2c(ncn2[C@@H]2O[C@H](C(=O)N[C@H](Cc3ccccc3)C(=O)O)[C@@H](O)[C@H]2O)c(=O)[nH]1	/	0.0	-2.6	/	/	/	/	/	/	/
CC(=NO)C1CCC2C3CCC4CC(=NO)CCC4(C)C3C(C)(O)CC12C (stereo unspecified)	/	15.5	76.7*	/	/	/	28.9*	51.7*	17.4*	17.7
O=C1C2C3c4ccccc4C(c4ccccc43)C2C(=O)N1c1ccncc1 (stereo unspecified)	/	1.1	19.8	/	/	/	/	/	/	/
Cc1nc(SCc2ccc(Cl)c(Cl)c2)n[nH]1	/	-0.5	-6.1	/	/	-0.3	/	/	/	/
C=C(C)COc1ccc(-c2n[nH]c(C)c2-c2ccc(OC)cc2)c(O)c1	26.4	6.7	61.5*	-0.7	-20.1	22.8	5.9	8.7	7.5	11.1
SMILES	OX1R antag-1	TAAR1 ag	TAAR1 antagonist	CHO parental Ca	OX1R antag-2	NTR1 agonist	nonsel antag count	TAAR1 antag conf	Ga16 ag counter	TAAR1 ag counter
NS(=O)(=O)c1ccc(CCNC(=O)c2cc(-c3cccs3)nc3ccccc23)cc1	/	18.5	65.3*	/	/	-1.6	35.0*	56.7*	11.5*	10.3
O=C(Nc1ccccc1)Nc1ccccc1Br	26.1	-1.4	6.8	13.6	-11.5	-0.1	/	/	/	/
COc1cccc(NC(=O)N2CCN(c3nc(-c4cccc(OC)c4)cs3)CC2)c1	5.1	2.6	73.2*	4.2	-20.5	18.3	35.0*	43.3	6.8	1.1
CC(C)C[C@H]1CN=C(N(C)C)N1CCc1cccc(F)c1	-0.3	14.4	7.5	-3.9	-29.3	-0.6	/	/	/	/
COc1ccccc1NC(=O)Nc1nc(CC(=O)N2CCN(c3ccc(F)cc3)CC2)cs1	13.1	16.7	72.3*	-3.7	-21.7	3.9	45.6*	57.4*	12.9*	11.7
CC(C)[C@H](NS(=O)(=O)c1ccc(F)cc1F)C(=O)N1CCC[C@H]1C(=O)NCc1ccccc1	/	1.1	-23.7	/	/	/	/	/	/	/
Fc1cccc(-c2cc3nc4c(c(N5CCOCC5)n3n2)CCCC4)c1	12.0	6.6	49.2*	-36.1	-14.1	9.2	18.3	25.9	5.2	10.9
Nc1ccc(-c2nc3cc([N+](=O)[O-])ccc3o2)cc1	9.4	4.8	55.5*	-5.8	-21.9	-0.4	20.1	19.1	2.6	-2.7
CCC(C)Nc1nc(-c2cccc(OC)c2O)nc2ccccc12 (stereo unspecified)	13.3	18.1	57.2*	-9.7	-13.9	19.4	21.0	35.8	11.1	25.1
CCCc1c(C(=O)N/N=C/c2c[nH]c3ccccc23)nnn1-c1nonc1N	/	29.3	63.1*	/	/	/	32.4*	47.0	11.9*	11.9
